In ChEMBL document CHEMBL1129545, “Synthesis and evaluation of the antiproliferative effects of 1-O-hexadecyl-2-O-methyl-3-O-(2'-acetamido-2'-deoxy-beta-D- glucopyranosyl)-sn-glycerol and 1-O-hexadecyl-2-O-methyl-3-0- (2'-amino-2'-deoxy-beta-D-glucopyranosyl)-sn-glycerol on epithelial cancer cell growth” (J Med Chem, 1996):

Legend:
Type in all cases: functional, cell-based
T84 = test: Inhibitory activity against T84 epithelial Cancer cell line at the concentration 0-30 uM for 48 hr; settings: Homo sapiens, T84, 48 h
Procedure, shortened: (§1)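 Human lines from frozen ATCC stocks: A549 in Ham's F-12, T84 in 1:1 F-12/DMEM, MCF-7 and A427 in DMEM, with 10% FBS. Log-phase cells in 24-well plates had medium replaced with drug-containing medium (0–30 μM, serial dilution of ethanol stocks) for 48 h. Coulter counts of cell increase as percent of drug-free controls; IC50 for 50% inhibition; means of eight determinations.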

A-427 = test: Inhibitory activity against A427 epithelial Cancer cell line at the concentration 0-30 uM for 48 hr; settings: Homo sapiens, A-427, 48 h; procedure, shortened: as §1
A549 = test: Inhibitory activity against A549 epithelial Cancer cell line at the concentration 0-30 uM for 48 hr; settings: Homo sapiens, A549, 48 h; procedure, shortened: as §1
OVCAR-3 [1] = test: Inhibitory activity against OVCAR-3 epithelial Cancer cell line at the concentration 0-30 uM for 48 hr; settings: Homo sapiens, OVCAR-3, 48 h
Procedure, shortened: (§2)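 OVCAR-3 ovarian adenocarcinoma cells in RPMI 1640 with 20% FBS and 10 μg/mL insulin, in 24-well plates. At log phase, medium was replaced with drug-containing medium (0–30 μM, serial dilution of ethanol stocks) for 48 h. Increase in cell number was counted on a Coulter counter relative to drug-free wells, and IC50 was taken as 50% inhibition.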

MCF7 = test: Inhibitory activity against MCF-7 epithelial Cancer cell line at the concentration 0-30 uM for 48 hr; settings: Homo sapiens, MCF7, 48 h; procedure, shortened: as §1
OVCAR-3 [2] = test: Inhibitory activity against OVCAR-3 cell growth; settings: Homo sapiens; procedure, shortened: as §2

Row | IC50 (T84) [µM] | IC50 (A-427) [µM] | IC50 (A549) [µM] | IC50 (OVCAR-3 [1]) [µM] | IC50 (MCF7) [µM] | IC50 (OVCAR-3 [2]) [µM] | SMILES
1 | > 30 | 24.5 | 9 | 12 | 17 | – | CCCCCCCCCCCCCCCCOC[C@H](CO[C@H]1O[C@@H](CO)[C@H](O)[C@@H](O)[C@@H]1NC(C)=O)OC
2 | 12.2 | 7 | 8.3 | 4 | 6.5 | – | CCCCCCCCCCCCCCCCOC[C@H](CO[C@H]1O[C@@H](CO)[C@H](O)[C@@H](O)[C@@H]1N)OC
3 | – | – | – | – | – | > 30 | CCCCCCCCCCCCCCCCOP(=O)([O-])OCC[N+](C)(C)C [MILTEFOSINE]
